Reference: ChEMBL document CHEMBL1127826, “Inhibitors of acyl-CoA:cholesterol acyltransferase (ACAT). 7. Development of a series of substituted N-phenyl-N'-[(1-phenylcyclopentyl)methyl]ureas with enhanced hypocholesterolemic activity” (J Med Chem, 1994)

Columns and labels:
[1] = target: T1, Acyl-CoA:cholesterol acyltransferase (Oryctolagus cuniculus, UniProt Q95214); experiment: Tested for in vitro inhibition against Acyl coenzyme A:cholesterol acyltransferase of intestinal microsomes in cholesterol-fed rabbits; set-up: species or system Microsome
T1 sequence (Q95214 whole entry): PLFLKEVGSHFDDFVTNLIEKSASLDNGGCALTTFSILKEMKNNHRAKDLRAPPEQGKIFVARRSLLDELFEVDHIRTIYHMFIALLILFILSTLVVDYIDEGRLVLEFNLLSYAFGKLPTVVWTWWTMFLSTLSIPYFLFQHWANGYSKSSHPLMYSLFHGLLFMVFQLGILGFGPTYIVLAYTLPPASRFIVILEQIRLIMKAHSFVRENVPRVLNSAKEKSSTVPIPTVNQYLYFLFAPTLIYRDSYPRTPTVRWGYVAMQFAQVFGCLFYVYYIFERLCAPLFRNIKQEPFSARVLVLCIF
Method in brief: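 Microsomes were prepared from intestine of cholesterol-fed rabbits. ACAT activity was measured using [1-14C]oleoyl-CoA as substrate. Each determination was run in triplicate.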

[2] = species on record: Rattus norvegicus; experiment: Percent change in total cholesterol in peanut oil (5.5%) - cholic acid (0.3%) - Cholesterol (1.5%) fed rats after a single dose; assay type: functional
Method in brief: (§1)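 Male Sprague-Dawley rats (200-225 g), n=5-7/group, given a single oral dose at 4 p.m. as a suspension in 1.5% CMC/0.2% Tween-20 in water (50 mg/kg); controls received vehicle alone. The rats then had free access to chow with peanut oil, cholesterol and cholic acid. At 8 a.m. next day they were bled by cardiac puncture under ether, and serum total cholesterol was measured as % change versus controls (unpaired two-tailed t-test).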

[3] = species on record: Rattus norvegicus; experiment: Percent change in total cholesterol in peanut oil (5.5%)-, cholic acid (0.3%)-, Cholesterol (1.5%)-fed rats after a single dose.; assay type: functional; method in brief: as §1
[4] = Compound was evaluated for the distribution coefficient at pH 7.4; assay type: physicochemical; conditions: octanol/water, read-out: logD
[5] = system: Rattus norvegicus; experiment: Compound was evaluated for the percentage change in total cholesterol in peanut oil (5.5%)-cholic acid (0.3%)-cholesterol (1.5%)-fed rats at 30 mg/kg; assay type: functional

## CC(C)c1cccc(C(C)C)c1NC(=O)NCC1(c2ccc(C(C)(C)C)cc2)CCCC1
[1]
  IC50: 63 nM
[2]
  Delta TC: -48%

## CC(C)c1cccc(C(C)C)c1NC(=O)NCC1(c2ccc(N(CCO)CCO)cc2)CCCC1
[1]
  IC50: 21 nM
[3]
  Delta TC: -50%

## CC(C)c1cccc(C(C)C)c1NC(=O)NCC1(c2ccc(F)cc2)CCCC1
[1]
  IC50: 23 nM
[2]
  Delta TC: -57%

## CC(C)c1cccc(C(C)C)c1NC(=O)NCC1(c2cccc([N+](=O)[O-])c2)CCCC1
[1]
  IC50: 51 nM
[3]
  Delta TC: -51%

## CC(C)c1cccc(C(C)C)c1NC(=O)NCC1(c2cc(C(F)(F)F)cc(C(F)(F)F)c2)CCCC1
[1]
  IC50: 57 nM
[2]
  Delta TC: -32%

## Cc1cc(C)c(C2(CNC(=O)Nc3c(C(C)C)cccc3C(C)C)CCCC2)c(C)c1
[1]
  IC50: 56 nM
[2]
  Delta TC: -24%

## CC(C)c1cccc(C(C)C)c1NC(=O)NCC1(c2cccc(C(=O)O)c2)CCCC1
[1]
  IC50: 620 nM
[3]
  Delta TC: -40%

## CC(C)c1cccc(C(C)C)c1NC(=O)NCC1(c2ccc(N(C)C)cc2C(F)(F)F)CCCC1
[1]
  IC50: 50 nM

## CC(C)c1cccc(C(C)C)c1NC(=O)NCC1(c2cccc(CN(CCO)CCO)c2)CCCC1
[3]
  Delta TC: -33%
[4]
  logD: 3.55
[5]
  Delta TC: -63%

## COC(=O)c1ccc(C2(CNC(=O)Nc3c(C(C)C)cccc3C(C)C)CCCC2)cc1
[1]
  IC50: 360 nM
[3]
  Delta TC: -3%

## CC(C)c1cccc(C(C)C)c1NC(=O)NCC1(c2ccccc2C(F)(F)F)CCCC1
[1]
  IC50: 18 nM
[2]
  Delta TC: -50%

## CC(C)c1cccc(C(C)C)c1NC(=O)NCC1(c2cccc(CN(C)C)c2)CCCC1.Cl
[1]
  IC50: 67 nM
[3]
  Delta TC: -44%
[4]
  logD: 4.87
[5]
  Delta TC: -46%

## CC(C)c1cccc(C(C)C)c1NC(=O)NCC1(c2ccc(Br)cc2)CCCC1
[1]
  IC50: 29 nM
[2]
  Delta TC: -59%

## CC(C)c1cccc(C(C)C)c1NC(=O)NCC1(c2cccc(CBr)c2)CCCC1
[1]
  IC50: 44 nM
[4]
  logD: 5.23
[2]
  Delta TC: -26%

## COc1ccccc1C1(CNC(=O)Nc2c(C(C)C)cccc2C(C)C)CCCC1
[1]
  IC50: 23 nM
[3]
  Delta TC: -53%

## CC(C)c1cccc(C(C)C)c1NC(=O)NCC1(c2cccc(CO)c2)CCCC1
[1]
  IC50: 15 nM
[3]
  Delta TC: -40%

## CC(C)c1cccc(C(C)C)c1NC(=O)NCC1(c2cccc(C(F)(F)F)c2)CCCC1
[1]
  IC50: 27 nM
[2]
  Delta TC: -45%

## CC(C)c1cccc(C(C)C)c1NC(=O)NCC1(c2ccc(Cl)cc2)CCCC1
[1]
  IC50: 32 nM
[2]
  Delta TC: -64%

## CC(C)c1ccc(C2(CNC(=O)Nc3c(C(C)C)cccc3C(C)C)CCCC2)cc1
[1]
  IC50: 48 nM
[2]
  Delta TC: -63%

## COc1cccc(C2(CNC(=O)Nc3c(C(C)C)cccc3C(C)C)CCCC2)c1
[1]
  IC50: 13 nM
[3]
  Delta TC: -42%

## CC(=O)OCCN(CCOC(C)=O)Cc1cccc(C2(CNC(=O)Nc3c(C(C)C)cccc3C(C)C)CCCC2)c1
[1]
  IC50: 33 nM
[3]
  Delta TC: -35%
[4]
  logD: 4.55
[5]
  Delta TC: -71%

## Cc1ccc(C)c(C2(CNC(=O)Nc3c(C(C)C)cccc3C(C)C)CCCC2)c1
[1]
  IC50: 39 nM
[2]
  Delta TC: -48%

## CC(C)c1cccc(C(C)C)c1NC(=O)NCC1(c2cccc(N)c2)CCCC1
[1]
  IC50: 21 nM
[3]
  Delta TC: -75%
